Data as given in ChEMBL document CHEMBL3745659, “Synthesis and Characterization of 4,11-Diaminoanthra[2,3-b]furan-5,10-diones: Tumor Cell Apoptosis through tNOX-Modulated NAD(+)/NADH Ratio and SIRT1” (J Med Chem, 2015).
pIC50: −log10 of the molar value. Active and inactive are the calls of the source. The rule behind the calls is not given here.

Tests used:
[1] = Antiproliferative activity against mouse NIH/3T3 cells after 48 hrs by cell impedance based study; conditions: NIH3T3, 48 h
[2] = tested on: AGS; assay: Upregulation of phosphorylated p53 level in human AGS cells at 1 and 5 uM after 24 hrs by Western blot analysis; type: functional, cell-based
[3] = tested on: L1210; assay: Antiproliferative activity against mouse L1210 cells after 72 hrs by MTT assay; conditions: L1210, 72 h
[4] = tested on: AGS; assay: Induction of apoptosis in human AGS cells assessed as change in mitochondrial transmembrane potential incubated for 1.5 hrs by DiOC6(3) dye-based flow cytometric analysis; type: functional, cell-based
[5] = tested on: AGS; assay: […] in human AGS cells assessed as downregulation of beta-catenin after 24 hrs by Western blot analysis; type: functional, cell-based
[6] = Drug uptake in human K562/4 cells at 3 uM incubated for 2 hrs by flow cytometric analysis; type: ADME, cell-based; conditions: k562/4, 2 h
Method in brief: (§1)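 K562 and K562/4 cells incubated 2 h with 3 µM compound; uptake measured by flow cytometry as ratios (arbitrary units) of mean fluorescence channels of the histograms; verapamil (10 µM), a Pgp transport blocker, added 30 min before compound where used.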

[7] = tested on: Calf thymus DNA; assay: Binding affinity to calf thymus double stranded DNA assessed as number of base pairs covered by one molecule of compound by spectrophotometric titration method; type: nucleic-acid assay; conditions: Bos taurus
[8] = molecular target: T1, Ecto-NOX disulfide-thiol exchanger 2 (Homo sapiens) (UniProt Q16206); assay: Inhibition of tNOX in human AGS cells assessed as decrease in intracellular NAD+/NADH ratio in human AGS cells at 5 uM incubated for 5 mins
T1 sequence (whole entry): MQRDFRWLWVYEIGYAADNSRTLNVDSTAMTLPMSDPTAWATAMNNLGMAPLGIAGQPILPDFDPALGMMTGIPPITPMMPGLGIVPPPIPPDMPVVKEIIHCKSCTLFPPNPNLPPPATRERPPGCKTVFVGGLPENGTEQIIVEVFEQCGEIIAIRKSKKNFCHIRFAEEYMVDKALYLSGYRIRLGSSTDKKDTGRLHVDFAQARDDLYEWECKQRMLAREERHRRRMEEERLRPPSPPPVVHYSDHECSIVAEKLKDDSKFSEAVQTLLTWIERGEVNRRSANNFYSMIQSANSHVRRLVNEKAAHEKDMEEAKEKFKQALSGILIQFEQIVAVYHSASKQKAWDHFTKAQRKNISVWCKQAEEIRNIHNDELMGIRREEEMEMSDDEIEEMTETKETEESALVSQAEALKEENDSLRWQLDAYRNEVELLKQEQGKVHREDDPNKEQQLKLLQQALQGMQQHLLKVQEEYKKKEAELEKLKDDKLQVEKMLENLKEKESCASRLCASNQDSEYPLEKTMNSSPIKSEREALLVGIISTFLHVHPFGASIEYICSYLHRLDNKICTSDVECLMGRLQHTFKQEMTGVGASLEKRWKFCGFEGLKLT

[9] = tested on: HeLa; assay: Antiproliferative activity against human HeLa cells after 72 hrs by MTT assay; type: functional, cell-based
[10] = Drug uptake in human K562/4 cells at 3 uM incubated for 2 hrs in presence of verapamil by flow cytometric analysis; type: ADME, cell-based; conditions: k562/4, 2 h; method in brief: as §1
[11] = molecular target: T2, DNA topoisomerase 1 (Homo sapiens) (UniProt P11387); assay: Inhibition of Top1 (unknown origin)-mediated relaxation of pBR322 DNA at 2.5 uM incubated for 30 mins by ethidium bromide staining-based gel electrophoresis assay
T2 sequence (whole entry): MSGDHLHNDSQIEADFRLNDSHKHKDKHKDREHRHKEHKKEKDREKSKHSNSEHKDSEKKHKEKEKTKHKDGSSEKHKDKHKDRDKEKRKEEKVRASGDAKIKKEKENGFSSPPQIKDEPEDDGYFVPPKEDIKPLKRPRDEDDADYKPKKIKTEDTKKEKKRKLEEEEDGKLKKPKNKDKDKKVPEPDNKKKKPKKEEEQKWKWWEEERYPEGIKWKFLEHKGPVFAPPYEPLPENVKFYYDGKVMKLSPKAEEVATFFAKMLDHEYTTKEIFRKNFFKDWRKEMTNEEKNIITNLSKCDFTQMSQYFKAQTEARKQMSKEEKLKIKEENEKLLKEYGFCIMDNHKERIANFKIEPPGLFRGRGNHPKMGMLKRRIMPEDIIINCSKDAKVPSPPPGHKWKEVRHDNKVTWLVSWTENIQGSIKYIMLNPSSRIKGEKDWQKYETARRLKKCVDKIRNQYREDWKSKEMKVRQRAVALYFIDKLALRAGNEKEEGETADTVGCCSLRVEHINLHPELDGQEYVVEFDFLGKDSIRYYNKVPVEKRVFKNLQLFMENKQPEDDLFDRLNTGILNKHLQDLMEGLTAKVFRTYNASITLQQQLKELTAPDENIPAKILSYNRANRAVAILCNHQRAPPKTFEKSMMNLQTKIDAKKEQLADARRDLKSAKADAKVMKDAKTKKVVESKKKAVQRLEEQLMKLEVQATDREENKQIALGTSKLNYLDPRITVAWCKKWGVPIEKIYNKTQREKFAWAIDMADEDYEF
Method in brief: (§2)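 Supercoiled pBR322 plasmid treated with Top1 without drug or with compound at 0.5, 2.5 or 10 µM; camptothecin as reference; relaxation assessed by gel electrophoresis.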

[12] = tested on: AGS; assay: Induction of apoptosis in human AGS cells assessed as necrotic cells at 1 uM after 24 hrs by annexin V-FITC staining-based flow cytometric analysis (Rvb=0.9%); type: functional
Method in brief: (§3)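 AGS cells exposed to compound for 24 h; Annexin V-FITC staining and flow cytometry used to give percentage of apoptotic cells; mean ± S.E. from at least three independent experiments.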

[13] = molecular target: DNA topoisomerase 2-alpha (Homo sapiens) (UniProt P11388); assay: Inhibition of Top2 (unknown origin)-mediated relaxation of pBR322 DNA at 0.1 to 2.5 uM incubated for 30 mins by ethidium bromide staining-based gel electrophoresis assay
[14] = tested on: AGS; assay: Induction of apoptosis in human AGS cells assessed as late apoptotic cells at 0.1 uM after 24 hrs by annexin V-FITC staining-based flow cytometric analysis (Rvb=0.3%); type: functional; method in brief: as §3
[15] = tested on: AGS; assay: Induction of apoptosis in human AGS cells assessed as early apoptotic cells at 0.1 uM after 24 hrs by annexin V-FITC staining-based flow cytometric analysis (Rvb=7.2%); type: functional; method in brief: as §3
[16] = tested on: AGS; assay: Upregulation of acetylated p53 level in human AGS cells at 1 and 5 uM after 24 hrs by Western blot analysis; type: functional, cell-based
[17] = tested on: AGS; assay: Induction of apoptosis in human AGS cells assessed as early apoptotic cells at 0.05 uM after 24 hrs by annexin V-FITC staining-based flow cytometric analysis (Rvb=7.2%); type: functional; method in brief: as §3
[18] = Antiproliferative activity against human HCT116 cells after 72 hrs by MTT assay; type: functional, cell-based; conditions: HCT-116, 72 h
[19] = tested on: AGS; assay: Upregulation of caspase3-directed PARP cleavage in human AGS cells at 5 uM after 24 hrs by Western blot analysis; type: functional, cell-based
[20] = molecular target: T2, DNA topoisomerase 1 (Homo sapiens); assay: Inhibition of Top1 (unknown origin)-mediated relaxation of pBR322 DNA at 0.5 uM incubated for 30 mins by ethidium bromide staining-based gel electrophoresis assay; method in brief: as §2

Sequence of DNA topoisomerase 2-alpha (Homo sapiens) (P11388 whole entry): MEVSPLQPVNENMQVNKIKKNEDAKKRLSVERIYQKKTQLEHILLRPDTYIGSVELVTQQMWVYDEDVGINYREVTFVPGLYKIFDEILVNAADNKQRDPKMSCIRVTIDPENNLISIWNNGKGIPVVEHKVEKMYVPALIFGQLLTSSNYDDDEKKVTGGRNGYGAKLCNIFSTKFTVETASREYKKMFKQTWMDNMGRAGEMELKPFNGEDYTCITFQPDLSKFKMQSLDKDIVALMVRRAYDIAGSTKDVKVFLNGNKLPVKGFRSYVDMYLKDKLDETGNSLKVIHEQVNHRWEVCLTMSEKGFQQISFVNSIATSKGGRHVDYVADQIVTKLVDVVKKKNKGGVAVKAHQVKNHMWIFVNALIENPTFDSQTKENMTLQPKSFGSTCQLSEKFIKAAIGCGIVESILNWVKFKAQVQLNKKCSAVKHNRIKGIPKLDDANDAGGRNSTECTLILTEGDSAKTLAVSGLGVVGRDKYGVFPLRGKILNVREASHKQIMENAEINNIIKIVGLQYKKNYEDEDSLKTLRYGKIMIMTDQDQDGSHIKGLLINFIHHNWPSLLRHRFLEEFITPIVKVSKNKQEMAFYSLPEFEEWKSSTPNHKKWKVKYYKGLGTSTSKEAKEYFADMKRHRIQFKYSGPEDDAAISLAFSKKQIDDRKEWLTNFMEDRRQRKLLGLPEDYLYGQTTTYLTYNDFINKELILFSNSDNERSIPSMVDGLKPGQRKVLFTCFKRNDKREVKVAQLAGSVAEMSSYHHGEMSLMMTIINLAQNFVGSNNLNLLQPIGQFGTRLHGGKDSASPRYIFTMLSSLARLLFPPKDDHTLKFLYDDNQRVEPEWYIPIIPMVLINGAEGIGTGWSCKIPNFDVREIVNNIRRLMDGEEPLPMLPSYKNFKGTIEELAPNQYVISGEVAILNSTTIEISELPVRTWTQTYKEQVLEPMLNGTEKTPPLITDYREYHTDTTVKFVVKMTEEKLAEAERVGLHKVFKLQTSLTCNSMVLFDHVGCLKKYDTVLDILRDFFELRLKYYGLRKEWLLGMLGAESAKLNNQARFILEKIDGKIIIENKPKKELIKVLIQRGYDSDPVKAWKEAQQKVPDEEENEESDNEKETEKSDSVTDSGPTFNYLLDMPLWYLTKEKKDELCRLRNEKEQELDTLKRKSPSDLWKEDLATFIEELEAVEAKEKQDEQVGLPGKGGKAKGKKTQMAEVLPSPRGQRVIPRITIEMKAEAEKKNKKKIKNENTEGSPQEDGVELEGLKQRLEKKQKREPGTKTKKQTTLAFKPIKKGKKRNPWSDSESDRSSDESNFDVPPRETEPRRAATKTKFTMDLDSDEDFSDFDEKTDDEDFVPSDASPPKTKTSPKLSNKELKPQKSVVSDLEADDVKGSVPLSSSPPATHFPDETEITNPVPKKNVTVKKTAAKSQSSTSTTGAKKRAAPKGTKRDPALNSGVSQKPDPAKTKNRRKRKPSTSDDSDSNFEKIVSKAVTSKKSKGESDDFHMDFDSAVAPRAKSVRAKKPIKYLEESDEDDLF

pIC50 [3]: 7.00 | Drug uptake [6]: Active | Activity [7]: 3 | inhibition [8]: Active | pIC50 [9]: 6.77 | Drug uptake [10]: Active | inhibition [11]: Active | inhibition [13]: Active | inhibition [20]: Active
SMILES: CNCCNc1c2c(c(NCCNC)c3occc13)C(=O)c1ccccc1C2=O
pIC50 [1]: 6.64 | Activity [2]: Active | Activity [4]: Active | Activity [5]: Active | Activity [12]: 15.4% | Activity [14]: 1.5% | Activity [15]: 25.1% | Activity [16]: Active | Activity [17]: 13% | pIC50 [18]: 7.00 | Activity [19]: Active
